A short description of series [1]: Plasma concentration in Sprague-Dawley rat at 10 mg/kg, po at 2 hrs by LC-MS/MS analysis. It is filed as ADME, organism-based. More on the design: dose 10 mg/kg, route oral. The procedure, abridged: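 Overnight-fasted male Sprague-Dawley rats (180–220 g) were given 10 mg/kg by gastric intubation of a 5 mg/mL suspension in 0.5% methocellulose. Blood was collected after decapitation at 2, 4, 7 and 25 h under isoflurane anaesthesia. Plasma compound was measured as in the mouse assay, n = 5.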

Series [2] concerns Rattus norvegicus. Description: Antialzheimer activity in Sprague-Dawley rat assessed as amyloid beta 42 level in CSF at 10 mg/kg, po at 2 hrs by ELISA relative to control. The class given is functional. The procedure, abridged:
(§1)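 Male Sprague-Dawley rats (180-220 g), fasted overnight, were given 10 mg/kg by gastric intubation as a 5 mg/mL suspension in 0.5% methocellulose. At 2, 4, 7 and 25 h, 50 μL CSF was taken from the cisterna magna under isoflurane, then brain was collected. Aβ37/38/40/42 were measured by MesoScale Discovery sandwich immunoassays. Results are mean % change versus T = 0 h, n = 5.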

The target of a further series is hERG (KCNH2) (Homo sapiens, UniProt Q12809). The experiment in a line: Inhibition of human ERG at 3 uM by patch clamp assay. The procedure, abridged: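 Potassium membrane current was recorded with an automated patch-clamp system at 3 μM, with a vehicle control.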
Series [3] concerns Canis familiaris. The experiment in a line: Antialzheimer activity in beagle dog assessed as amyloid beta 38 level in cerebrospinal fluid at 20 mg/kg, po at 24 hrs by ELISA relative to control.
Series [4] can be described thus: Genotoxicity against human TK6 cells by GreenScreen HC test. The class given is toxicity, cell-based.
The test system of series [5] is Rattus norvegicus. Description: Antialzheimer activity in Sprague-Dawley rat assessed as amyloid beta 37 level in CSF at 10 mg/kg, po at 7 hrs by ELISA relative to control. It is filed as functional. The procedure, abridged: as §1
The subject of series [6] is Rattus norvegicus. Description: Antialzheimer activity in Sprague-Dawley rat assessed as amyloid beta 42 level in brain at 10 mg/kg, po at 25 hrs by ELISA relative to control. It is filed as functional. The procedure, abridged: as §1
Series [7] is described as follows: Drug uptake in CD1 mouse brain at 30 mg/kg, po at 4 hrs by LC-MS/MS analysis. More on the design: dose 30 mg/kg, route oral. The class given is ADME, organism-based. As to conditions: read-out: Drug uptake. The method in brief:
(§2)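 Overnight-fasted male CD1 mice received one oral dose (10 or 30 mg/kg) in 20% Captisol. After sacrifice, the left brain hemisphere was stored at −18 °C. Compound level was quantified by a qualified LC-MS/MS method, alongside EDTA plasma spun at 1900g, 4 °C. n = 4 per time point.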

The test system of series [8] is Mus musculus. Description: Antialzheimer activity in CD1 mouse assessed as amyloid beta 42 level in brain at 10 mg/kg, po at 48 hrs by ELISA relative to control. It is filed as functional. The procedure, abridged:
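Male CD1 mice, fasted overnight, received a single 10 or 30 mg/kg oral dose. Brain was sampled at an added 48 h time point. The DEA-soluble brain fraction was neutralized and Aβ42 was measured by sandwich ELISA with fluorogenic read-out. Values are % versus vehicle.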

The subject of series [9] is Mus musculus. The experiment in a line: Antialzheimer activity in po dosed CD1 mouse assessed as amyloid beta 42 level in brain at 4,8 and 24 hrs by ELISA. It is filed as functional, organism-based. The procedure, abridged:
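Overnight-fasted male CD1 SPF mice got one oral dose (10 or 30 mg/kg) formulated in 20% Captisol in water. Right brain hemisphere was homogenized in 0.4% DEA/50 mM NaCl with protease inhibitors and spun at 221300g. Supernatant was neutralized with Tris-HCl pH 6.8. Aβ42 was measured by ELISA (C-terminal JRF/cAβ42/26 capture, fluorogenic peroxidase read ex 320/em 420 nm). Values are mean % change vs T = 0 h, n = 4.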

Series [10] can be described thus: Drug uptake in Sprague-Dawley rat brain at 10 mg/kg, po at 4 hrs by LC-MS/MS analysis. Particulars: read-out: Drug uptake. Details: dose 10 mg/kg, route oral. The class given is ADME, organism-based. The method in brief:
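Overnight-fasted male Sprague–Dawley rats (180–220 g) were dosed 10 mg/kg by gastric intubation of a 5 mg/mL suspension in 0.5% methocellulose. Rats were anesthetized with isoflurane, CSF was taken from the cisterna magna, then they were decapitated. Brain compound levels were measured as in the mouse assay. n = 5.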

A short description of series [11]: Drug metabolism in dog liver microsomes at 1 uM after 15 mins by ion-trap mass spectrophotometry. It is filed as ADME, Canis lupus familiaris, Microsome. As to conditions: read-out: Drug metabolism.
The subject of series [12] is Mus musculus. Description: Inhibition of gamma-secretase in CD1 mouse assessed as total amyloid beta level in brain at 10 mg/kg, po at 4 hrs by ELISA relative to control. It is filed as functional. Details: scale not given: the % may be the effect or the level left. The procedure, abridged: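 Fasted male CD1 SPF mice were dosed orally at 10 or 30 mg/kg in 20% Captisol. Right hemisphere was homogenized in 0.4% DEA/50 mM NaCl and the high-speed supernatant neutralized. Aβtotal ELISA used N-terminal JRF/rAβ/2 capture, biotinylated 4G8 and streptavidin-peroxidase, then a fluorogenic substrate (ex 320/em 420 nm). Standards spanned 10000–0.3 pg/mL. Values are % change vs T = 0 h, n = 4.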

The test system of series [13] is Rattus norvegicus. The experiment in a line: Antialzheimer activity in Sprague-Dawley rat assessed as amyloid beta 38 level in brain at 10 mg/kg, po at 4 hrs by ELISA relative to control. The class given is functional. The procedure, abridged:
as §1

A further series deals with Brain. The experiment in a line: Drug uptake in CD1 mouse brain at 30 mg/kg, po at 48 hrs by LC-MS/MS analysis. As to conditions: in vivo, BLD = below limit of detection. Details: dose 30 mg/kg, route oral. It is filed as ADME, organism-based. The method in brief: as §2
For series [14], the system named is Canis familiaris. The experiment in a line: Antialzheimer activity in beagle dog assessed as amyloid beta 40 level in cerebrospinal fluid at 20 mg/kg, po at 8 hrs by ELISA relative to control.
Series [15] in a line: Thermodynamic solubility in buffer at pH 7.4. It is filed as physicochemical. Particulars: read-out: Therm_solubility. The procedure, abridged: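 Thermodynamic solubility was measured in pH 4.0 and pH 7.4 buffers, 0.01 N HCl, and fasted-state and fed-state simulated intestinal fluids (FaSSIF, FeSSIF). Results are in […].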
For series [16], the system named is Plasma. The experiment in a line: Plasma concentration in CD1 mouse at 10 mg/kg, po at 48 hrs by LC-MS/MS analysis. Details: dose 10 mg/kg, route oral. As to conditions: in vivo, BLD = below limit of detection. The class given is ADME, organism-based. The procedure, abridged:
(§3)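 Mice received a single 10 or 30 mg/kg oral dose. Plasma was sampled at several time points up to 48 h, with EDTA plasma obtained by centrifugation at 1900g, 10 min, 4 °C. Compound was quantified by LC-MS/MS, n = 4.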

For a further series, the target named is Cytochrome P450 3A4 (Homo sapiens, UniProt P08684). The experiment in a line: Inhibition of CYP3A4 in human liver microsomes using midazolam as substrate. It is filed as ADME, Microsome.
In series [17] the test system is Mus musculus. The experiment in a line: Antialzheimer activity in CD1 mouse assessed as amyloid beta 42 level in brain at 10 mg/kg, po at 24 hrs by ELISA relative to control. It is filed as functional. The procedure, abridged: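 Male CD1 SPF mice, fasted overnight, got a single oral dose of 10 or 30 mg/kg. At each time point the right brain hemisphere was homogenized in 0.4% DEA/50 mM NaCl with protease inhibitors and spun at 221300g for 50 min. The supernatant was neutralized with Tris-HCl pH 6.8. Aβ38 or Aβ42 was read by sandwich ELISA with a fluorogenic peroxidase substrate (ex 320/em 420 nm). Results are mean % change versus T = 0 h, n = 4.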

Series [18] in a line: Plasma concentration in CD1 mouse at 30 mg/kg, po at 8 hrs by LC-MS/MS analysis. It is filed as ADME, organism-based. Details: dose 30 mg/kg, route oral. The procedure, abridged:
as §3

The subject of series [19] is Plasma. Description: Plasma concentration in CD1 mouse at 30 mg/kg, po at 48 hrs by LC-MS/MS analysis. Details: dose 30 mg/kg, route oral. As to conditions: in vivo, BLD = below limit of detection. The class given is ADME, organism-based. The procedure, abridged:
as §3

Sequence of Cytochrome P450 3A4 (P08684 whole entry): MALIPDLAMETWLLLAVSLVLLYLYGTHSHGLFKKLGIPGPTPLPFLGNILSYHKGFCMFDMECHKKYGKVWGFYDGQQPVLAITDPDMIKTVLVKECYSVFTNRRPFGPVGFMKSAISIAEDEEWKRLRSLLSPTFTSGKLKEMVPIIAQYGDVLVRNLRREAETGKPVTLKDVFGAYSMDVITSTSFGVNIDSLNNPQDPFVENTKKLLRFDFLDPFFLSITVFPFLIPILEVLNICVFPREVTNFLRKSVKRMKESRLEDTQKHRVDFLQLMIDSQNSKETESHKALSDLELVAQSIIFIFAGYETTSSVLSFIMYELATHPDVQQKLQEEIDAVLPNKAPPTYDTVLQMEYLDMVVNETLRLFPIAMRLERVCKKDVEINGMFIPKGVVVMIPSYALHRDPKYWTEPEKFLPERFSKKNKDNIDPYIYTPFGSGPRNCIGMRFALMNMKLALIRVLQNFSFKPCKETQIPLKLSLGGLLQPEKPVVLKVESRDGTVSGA
Sequence of hERG (KCNH2) (Q12809 whole entry): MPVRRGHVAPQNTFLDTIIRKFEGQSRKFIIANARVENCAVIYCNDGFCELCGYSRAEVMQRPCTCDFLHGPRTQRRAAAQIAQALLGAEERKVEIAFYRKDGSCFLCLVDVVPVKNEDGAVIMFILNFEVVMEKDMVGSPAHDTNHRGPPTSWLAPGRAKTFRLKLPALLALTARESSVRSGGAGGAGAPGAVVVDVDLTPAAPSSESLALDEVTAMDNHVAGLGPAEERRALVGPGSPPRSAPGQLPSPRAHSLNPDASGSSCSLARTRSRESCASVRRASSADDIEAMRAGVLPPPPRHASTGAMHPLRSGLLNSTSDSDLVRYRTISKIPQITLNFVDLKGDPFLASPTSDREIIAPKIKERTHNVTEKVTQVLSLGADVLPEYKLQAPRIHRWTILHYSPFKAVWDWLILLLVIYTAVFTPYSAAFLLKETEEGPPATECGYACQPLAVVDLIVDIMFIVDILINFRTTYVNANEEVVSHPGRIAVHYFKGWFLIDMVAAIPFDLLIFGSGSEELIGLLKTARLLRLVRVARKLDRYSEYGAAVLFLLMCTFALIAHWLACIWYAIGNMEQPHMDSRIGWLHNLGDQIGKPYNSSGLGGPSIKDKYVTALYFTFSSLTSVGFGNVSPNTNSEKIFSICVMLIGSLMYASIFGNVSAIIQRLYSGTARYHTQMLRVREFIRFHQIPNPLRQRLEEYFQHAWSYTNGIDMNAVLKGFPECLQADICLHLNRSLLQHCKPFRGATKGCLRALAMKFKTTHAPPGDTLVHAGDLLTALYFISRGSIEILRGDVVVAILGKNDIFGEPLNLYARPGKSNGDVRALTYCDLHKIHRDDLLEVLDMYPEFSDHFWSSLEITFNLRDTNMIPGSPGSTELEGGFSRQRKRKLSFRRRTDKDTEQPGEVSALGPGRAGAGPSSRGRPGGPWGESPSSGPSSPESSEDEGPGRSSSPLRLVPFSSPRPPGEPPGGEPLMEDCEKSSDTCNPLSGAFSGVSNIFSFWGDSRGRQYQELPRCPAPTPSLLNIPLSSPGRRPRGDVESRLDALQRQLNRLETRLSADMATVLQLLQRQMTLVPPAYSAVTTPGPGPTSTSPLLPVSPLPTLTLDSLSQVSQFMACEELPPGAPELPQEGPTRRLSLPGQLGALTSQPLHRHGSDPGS

`COc1nc(Nc2cccc3c2nc(-c2ccc(F)cc2)n3C)ccc1-n1cnc(C)c1` had a concentration at 2 h in [1] of 4.6 µM. Besides, the Activity in the series with Rattus norvegicus [2] is 65%; in the series with Canis familiaris [3], 114%; in series [4] it was “Non-toxic”; in the series on Rattus norvegicus [5], 929%; with Rattus norvegicus [6], 92%; in the series on Mus musculus [8], 101%. For the same compound, the Activity entry in the series on Mus musculus [9] is “Dose-dependent effect”; with Mus musculus [12], 94%; in the series with Rattus norvegicus [13], 114%; with Canis familiaris [14], 64%; in the series on Mus musculus [17] it was 94%. Moreover, the inhibition at 3 µM against hERG (KCNH2) was determined as 30%. For the same compound, the results for the concentration at 4 h in series [7] and in [10] were 21.9 µM and 2.2 µM, respectively. The metabolised at 0.25 h, 1 µM in series [11] was 37%. The Drug uptake result with Brain is “BLD”. Moreover, the solubility thermodynamic in series [15] is < 1 µg/mL. Moreover, the Cp entry in the series with Plasma [16] and in the series on Plasma [19] was “BLD” each time. This compound also yielded an IC50 against Cytochrome P450 3A4 of 8.7 µM. In addition, the concentration at 8 h in [18] was 10.5 µM.
